Data taken from publication PMC6247064 (Cancer Science, 2018).
Several values for one entry are separate records, joined by “and”; a condition that tells them apart may be missing. Equal values may be shown once. Read-outs that look alike come from different tables or passages of the source.

Columns and labels:
advanced solid tumors [1] = settings: cited from earlier work
advanced solid tumors [2] = assay: Phase 1 study: antitumor activity by RECIST version 1.1; format: in vivo, human
Summary of the method: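 Adults with advanced solid tumors received the test compound at 80 or 105 mg/m2 by IV infusion on day 1 of each 14-day cycle. Tumors were measured by CT or MRI and scored with RECIST 1.1. Best overall response was the best response recorded from the start of treatment until disease progression. Patients counted if they had baseline and post-baseline tumor measurements.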

[3] = Phase 1 study: noncompartmental plasma pharmacokinetics; format: in vivo, human; settings: for C av,72 (average plasma concentration over 72 h): geometric mean (CV%)
Summary of the method: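 The test compound was given as a 1-h IV infusion at 80 or 105 mg/m2 every 14 days. Plasma levels were measured by validated LC/MS/MS and analysed noncompartmentally. C av,72 is the mean plasma concentration over 72 h after infusion. Accumulation ratio is cycle 2 day 1 AUC(0-24) divided by cycle 1 day 1 AUC(0-24). Values are geometric means.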

SMILES: COc1cccc(OCCCN)c1-c1cc(Nc2cnc(C#N)cn2)n[nH]1 [Prexasertib]
- Best overall response of stable disease (advanced solid tumors [1]; US phase 1, 15 of 45 patients): 33%
- Partial response (advanced solid tumors [1]; US phase 1, 45 patients, Two patients (SCC of the anus, SCC of the head and neck)): 4%
- Recommended prexasertib dose (advanced solid tumors [1]; US phase 1, administered once every 14 days): 105 mg/m^2
- Patients with tumor shrinkage (advanced solid tumors [1]; phase 1 trial in non-Japanese patients): 10 of 34
- Maximum tumor shrinkage from baseline, individual patients with esophageal SCC (advanced solid tumors [2]; 80 mg/m^2, two patients with BOR of stable disease): 20% and 13%
- BOR progressive disease (advanced solid tumors [2]; 80 mg/m^2 group, 2 of 6 patients): 33.3%
- BOR stable disease (advanced solid tumors [2]; 80 mg/m^2 group, 4 of 6 patients): 66.7%
- BOR progressive disease (advanced solid tumors [2]; 105 mg/m^2 group, 1 of 5 evaluable patients): 20.0%
- BOR stable disease (advanced solid tumors [2]; 105 mg/m^2 group, 4 of 5 evaluable patients): 80.0%
- Complete response or partial response (advanced solid tumors [2]; all patients): No patients in the study had a complete response or partial response
- Best overall response of stable disease (advanced solid tumors [2]; patients with baseline and post-baseline tumor measurements, both doses): 8 of 11
- C av,72 (average plasma concentration over 72 h) ([3]; 80 mg/m^2 1-h IV infusion, Cycle 1, day 1, N 6): 23.1 (22) ng/mL
- C av,72 (average plasma concentration over 72 h) ([3]; 80 mg/m^2 1-h IV infusion, Cycle 2, day 1, N 4): 24.8 (16) ng/mL
- C av,72 (average plasma concentration over 72 h) ([3]; 105 mg/m^2 1-h IV infusion, Cycle 1, day 1, N 6): 30.0 (13) ng/mL
- C av,72 (average plasma concentration over 72 h) ([3]; 105 mg/m^2 1-h IV infusion, Cycle 2, day 1, N 3): 31.5 (22) ng/mL
- Intercycle accumulation between cycle 1 and cycle 2 ([3]; both treatment groups): no intercycle accumulation
